In the library only some 2.8% were active in any assay of this set; here they are far more common.
RAM network inh: inhibitors of the yeast RAM network, primary screen, dse1pr::URA3 reporter, 5-FOA selection; hit rate 1.8% among 190,000; inhibition, % at 50 µM; S. cerevisiae dse1pr::URA3 reporter, 5-FOA growth OD615, 2 d; analog-sensitive cbk1-as2 kinase mutant strain;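 active = inhibition above a set limit, 3 SD over mean compound inhibition, cut at about 8.4% in these data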;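 also: inhibition rescues growth on 5-FOA so higher OD means more RAM inhibition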
TNAP inh no acc: human TNAP enzyme inhibitors, primary screen, biochemical, luminescent, no phosphate acceptor, uHTS; inhibition, % at 20 µM; purified TNAP, CDP-star luminescence, 30 min; AID 1012, 2008; Alkaline phosphatase, tissue-nonspecific isozyme (Homo sapiens), P05186; hit rate 0.26% among 200,000;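 active = tissue-nonspecific alkaline phosphatase inhibition above about 50% at 20 µM in the single-dose screen, limit read from the data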
Target sequence (P05186 whole entry, looked up): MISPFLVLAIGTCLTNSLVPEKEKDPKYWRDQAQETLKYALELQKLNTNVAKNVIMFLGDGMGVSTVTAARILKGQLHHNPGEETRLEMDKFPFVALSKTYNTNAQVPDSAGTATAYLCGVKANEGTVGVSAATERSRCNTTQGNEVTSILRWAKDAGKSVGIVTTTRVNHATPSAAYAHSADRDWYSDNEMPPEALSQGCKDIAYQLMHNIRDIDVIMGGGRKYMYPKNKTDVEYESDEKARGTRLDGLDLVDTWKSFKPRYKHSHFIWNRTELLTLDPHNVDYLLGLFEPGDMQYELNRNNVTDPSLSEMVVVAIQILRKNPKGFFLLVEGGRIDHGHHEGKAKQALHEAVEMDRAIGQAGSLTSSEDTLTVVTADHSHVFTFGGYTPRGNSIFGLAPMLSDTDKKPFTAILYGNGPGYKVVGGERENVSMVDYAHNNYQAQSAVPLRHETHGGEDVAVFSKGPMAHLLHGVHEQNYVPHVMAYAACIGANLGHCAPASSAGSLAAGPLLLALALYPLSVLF
TNAP act hiacc: TNAP activators at high phosphate acceptor level, primary screen, biochemical, luminescence, uHTS. AID 1136, 2008. 200,000 tested, under 10 active. Alkaline phosphatase, tissue-nonspecific isozyme (Homo sapiens), P05186. activation factor at 20 µM. purified TNAP, CDP-star luminescence, 1 M DEA, 30 min; stronger effect = higher value; 0 = EDTA background, 1 = DMSO-only activity;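 active = activation factor at least 2 at 20 µM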
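Control set: EDTA negative control, DMSO positive control / Assay system: human TNAP / Quantity: TNAP 1/800 final / Evaluation: TNAP activation factor scaled between EDTA and DMSO control wells / Measured by: luminescent substrate turnover signal / Compound dosing: one dose, 20 µM / Times: 30 min enzyme reaction at room temperature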
BB579 growth dn: growth inhibitors of yeast BB579 in restrictive medium, primary screen, yeast lifespan-shortening project, S. cerevisiae; OD615, 48 h; inhibition, % at 10 µM; hit rate 0.51% among 140,000; AID 804, 2007;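 active = inhibition above a set limit, 3 SD over the mean compound inhibition, cut at about 44% in these data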
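Test system: DeaD yeast strain BB579 / Buffer or medium: restrictive glucose-based CSMM-D medium / Doses: single 10 µM dose / Schedule: 4 h cell preincubation, 48 h compound exposure, 30 °C humidified / Technique: culture absorbance at 615 nm / Controls: amphotericin B positive control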
Yeast life ext: compounds extending yeast replicative lifespan, primary screen, S. cerevisiae, OD615; S. cerevisiae growth with nicotinamide; deaD strain in restrictive glucose medium; inhibition of the nicotinamide effect, % at 10 µM; hit rate 0.68% among 130,000; AID 775, 2007;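 active = inhibition above a set limit, placed 3 SD over the median of all compounds, cut at about 26% in these data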
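Material: Modified budding yeast, DeaD strain | Medium: Restrictive glucose medium | Probe or stimulus: 1.5 mM nicotinamide | Dosing: Single dose 10 µM compound, 0.25% DMSO | Times: 48 h at 30 °C | Technique: OD615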
TNAP inh hiacc: human TNAP enzyme inhibitors, primary screen, biochemical, luminescent, high phosphate acceptor level, uHTS; Alkaline phosphatase, tissue-nonspecific isozyme (Homo sapiens), P05186; purified TNAP, CDP-star luminescence, 1 M DEA; inhibition, % at 20 µM; hit rate 0.03% among 200,000; AID 1135, 2008;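 active = over 50% inhibition of tissue-nonspecific alkaline phosphatase at 20 µM in the single-dose screen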
Each line names hits and unclear results; the compound was inactive in the other large screens.

COc1cc(/C=C2\CC/C(=C\c3cc(OC)c(O)c(OC)c3)C2=O)cc(OC)c1O	TNAP inh no acc 61.1, TNAP inh hiacc 57.3
C=C(C)CSc1nc2ncccc2[nH]1	TNAP inh no acc 66
CCCCCCCCCCCCCCCC[n+]1ccc(C(N)=O)cc1	BB579 growth dn 100.0
CCn1c(SCC(=O)Nc2nc(-c3ccc(C)cc3)cs2)nnc1-c1ccccc1O	none
COc1ccccc1-n1cc(C(=O)c2cc(Cl)ccc2O)cc(C#N)c1=O	RAM network inh 9.7 (no result: BB579 growth dn, Yeast life ext)
Cc1ccccc1COC(=O)c1nn(-c2ccccc2)nc1N	RAM network inh 9.4 (no result: BB579 growth dn, Yeast life ext)
Nc1ccc(-c2nc3ccc(C(=O)O)cc3s2)cc1	RAM network inh 9.1
CCn1c(SCc2cccc(C(F)(F)F)c2)nnc1-c1ccco1	RAM network inh 9.6
CC(C)NC(=O)c1ccc(C2SCC(=O)N2Cc2ccccc2)cc1 (stereo unspecified)	none (no result: Yeast life ext)
Cc1cccc(C2c3[nH]c4ccccc4c3CCN2C(=O)c2cc(CC(C)C)[nH]c(=O)n2)n1 (stereo unspecified)	none (no result: BB579 growth dn, Yeast life ext)
Cc1[nH]c2ccccc2c1C(=O)C(=O)NCc1cccs1	none (no result: BB579 growth dn, Yeast life ext)
CN(c1ccccc1)S(=O)(=O)c1cccc(C(=O)OCC(=O)NCc2ccco2)c1	none (no result: BB579 growth dn, Yeast life ext)
Cc1oc2ccc(O)cc2c1C(=O)c1ccc([N+](=O)[O-])cc1	none
COc1ccc(-c2ccnc(SCC(=O)c3ccc(OC)c(OC)c3)n2)cc1	none
COc1ccc(CSc2nnc(Cc3sc(-c4ccccc4)nc3-c3ccccc3)o2)cc1	RAM network inh 9.6
COc1cc(OC)nc(-n2ncc(Br)c(Br)c2=O)n1	Yeast life ext 38
Cc1ccc2c(c1)N(CC(=O)OC(CC(C)C)C(=O)NC1CCCC1)C(=O)CO2 (stereo unspecified)	RAM network inh 8.7
CCCn1c(=O)c(C(=O)NNS(=O)(=O)c2ccc(Cl)cc2)c(O)c2ccccc21	Yeast life ext 27
O=C(CSc1nccn1-c1ccccc1)c1ccc(Br)cc1	RAM network inh 11
CCOC(=O)C(=Cc1ccc(F)cc1)C(=O)OCC	Yeast life ext 78
CCCc1ccc(OCc2ccc(C(=O)N3CCN(c4ccccn4)CC3)o2)c(OC)c1	none
CCc1ccc(C(=O)CN2C(=O)NC(C)(CCc3ccccc3)C2=O)cc1 (stereo unspecified)	Yeast life ext 46
N/C(Cc1ccccc1)=N\OC(=O)c1cccc2ccccc12	BB579 growth dn 84
COc1ccc(N2C(=O)C(Cl)=C(N3CCCC(C)C3)C2=O)cc1 (stereo unspecified)	none
COC(=O)[C@@]1(Cc2ccc(F)cc2)[C@H]2c3cc(C(=O)N(C)C)n(CCc4ccc(OC)c(Br)c4)c3C[C@H]2CN1C(=O)c1ccccc1	RAM network inh 8.7
Cc1ccccc1-n1nnnc1SCc1csc(-c2ccccc2)n1	RAM network inh 8.7
Cc1cc(C)c2c(N=NN3CCCCC3)[nH]nc2n1	BB579 growth dn 85
CC(C)c1ccc(S(=O)(=O)Nc2ccc(SC(F)F)cc2)cc1	none
Cn1cc(CNCc2ccc(-n3cccn3)cc2)c(-c2ccccc2F)n1	none (no result: BB579 growth dn, Yeast life ext)
Cc1ccc(S(=O)(=O)N2CCC(C(=O)NCCc3ccccc3)CC2)cc1	none
COc1ccc(CNC(=O)c2ccc(C(C)(C)C)cc2)cc1	none (no result: BB579 growth dn, Yeast life ext)
COc1cc(C(c2c(C)[nH][nH]c2=O)c2c(C)[nH][nH]c2=O)ccc1OC(C)C	TNAP inh no acc 81.8, TNAP inh hiacc 87.1
COc1ccc(C(C)=O)cc1COC(=O)c1cnc(Cl)c(Cl)c1	RAM network inh 9.9 (no result: BB579 growth dn, Yeast life ext)
CCc1nnc(N2C(=O)c3ccc(Oc4ccc([N+](=O)[O-])cc4)cc3C2=O)s1	Yeast life ext 52
COC(=O)c1cccc(NC(=O)Nc2ccccc2OC)c1	none (no result: BB579 growth dn, Yeast life ext)
O=C(c1cccc(Cl)c1)C1CCCN(C(=O)c2ccoc2)C1 (stereo unspecified)	none (no result: BB579 growth dn, Yeast life ext)
Cc1ccccc1CSc1nnc(C)c(=O)n1N	none (no result: BB579 growth dn, Yeast life ext)
Cc1ccc(-n2ncc3c(=O)n(CC#N)cnc32)cc1	none
Cc1ccc(C2=Nc3ccccc3N=C(c3ccc([N+](=O)[O-])cc3)C2)c(O)c1	none
COc1cc(S(=O)(=O)N(CCc2ccccc2)Cc2cccs2)ccc1-n1cnnn1	RAM network inh 9.1 (no result: Yeast life ext)
Cc1cc(CC(C)C)n(-c2nc3ccccc3c(=O)n2OCC(=O)N(C)C)n1	none
CCCCCCC1CC(CC(=O)Nc2ccc([N+](=O)[O-])cc2)C(=O)O1 (stereo unspecified)	none
C/C(=N\NC(=O)c1cccc(Cl)c1)C1C(=O)c2ccccc2C1=O	Yeast life ext 43
Cc1cc(NC(=O)c2cccc(F)c2)ncc1NC(=O)c1ccco1	Yeast life ext 31
O=C1c2ccccc2C(=O)C1c1ccc2ccccc2n1	BB579 growth dn 54
COCCCNC(=O)C(=O)NCCCOC(C)C	none
COc1cc(/C=C2/CCC/C(=C\c3cc(O)c(OC)c(Cl)c3)C2=O)cc(Cl)c1O	TNAP inh no acc 51.8, TNAP inh hiacc 53.4
CCOC(=O)c1c(C)[nH]c(C(=O)Cn2nnc(-c3ccccc3)n2)c1C	RAM network inh 8.9
CCCCOc1ccc(/C=C/C(=O)OCC(=O)N2CC(=O)Nc3ccccc32)cc1OCC	none
COc1nc(-c2ccccc2)ccc1-c1noc(-c2ccccc2)n1	RAM network inh 11
COC(=O)c1[nH]c2ccccc2c1NC(=O)CN1CCN(c2cccc(OC)c2)C(C)C1 (stereo unspecified)	none
CC1CCN(c2ccc(N3C(=O)C4CCCCC4C3=O)cc2[N+](=O)[O-])CC1 (stereo unspecified)	none
COc1cc(/C=C2\CC/C(=C\c3cc(OC)c(OC)c(OC)c3)C2=O)cc(OC)c1OC	none
O=C1CCC(/C=C/c2ccccc2)=NN1Cc1ccccc1	none (no result: BB579 growth dn, Yeast life ext)
CCOCCCN1CN(Cc2ccco2)CNC1=S	none (no result: BB579 growth dn, Yeast life ext)
Cc1cc[n+](CC(=O)c2cc3ccccc3oc2=O)cc1	Yeast life ext 29
COc1ccc(Cc2nc(-c3ccccc3)no2)cc1	none
Cn1c(=O)c2c(nc(SCc3ccccc3)n2Cc2ccc(Cl)cc2)n(C)c1=O	RAM network inh 8.9 (no result: Yeast life ext)
C/C(=N\NC(=O)CCc1ccc(S(=O)(=O)N2CCOCC2)cc1)c1ccc(Br)cc1	none (no result: BB579 growth dn, Yeast life ext)
C[C@@H](C(=O)O)[C@H]1C[C@]1(C)[C@H](NC(=O)OCc1ccccc1)c1ccccc1	none
O=C(/C=N\O)NCCCNCc1ccccc1	Yeast life ext 50
O=C(CCn1c(=O)c2ccccc2n(Cc2cc(=O)n3ccccc3n2)c1=O)NCc1ccco1	RAM network inh 11
